Experimental data published in ChEMBL document CHEMBL1139007 (J Med Chem, 2006).
One block for each molecule: values may come before it.

Columns and labels:
[1] = target: T1, C-C chemokine receptor type 5 (Homo sapiens, UniProt P51681); assay: Displacement of [125I]RANTES from CCR5 expressed in CHO cells; type: cell-based
Target sequence in this assay (P51681 whole entry): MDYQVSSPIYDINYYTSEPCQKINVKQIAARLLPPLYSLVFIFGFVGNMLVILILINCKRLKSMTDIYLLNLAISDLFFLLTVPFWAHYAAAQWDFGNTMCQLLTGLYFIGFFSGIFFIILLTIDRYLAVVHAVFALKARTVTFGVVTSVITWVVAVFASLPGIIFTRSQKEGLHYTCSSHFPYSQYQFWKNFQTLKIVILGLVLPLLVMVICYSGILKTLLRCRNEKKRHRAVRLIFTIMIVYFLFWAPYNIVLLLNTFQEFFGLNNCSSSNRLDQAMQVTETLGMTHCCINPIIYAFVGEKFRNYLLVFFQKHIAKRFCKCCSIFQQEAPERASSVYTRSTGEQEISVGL

[2] = target: T1, C-C chemokine receptor type 5; assay: Inhibition of replication of R5 HIV1 Ba-L in MOLT4/CCR5 cells; type: functional, cell-based; conditions: Human immunodeficiency virus 1, MOLT-4
Target sequence in this assay (P51681 whole entry, looked up): as the sequence (P51681 whole entry) above

[3] = target: T1, C-C chemokine receptor type 5; conditions: Human immunodeficiency virus 1; Ba-L; MOLT-4; 5 nM
Target sequence in this assay (P51681 whole entry, looked up): as the sequence (P51681 whole entry) above

[4] = Tmax in cynomolgus monkey plasma at 3 mg/kg, po; type: ADME, organism-based, Macaca fascicularis; set-up: dose 3 mg/kg, route oral
[5] = Cmax in cynomolgus monkey plasma at 3 mg/kg, po; type: ADME, organism-based, Macaca fascicularis; set-up: dose 3 mg/kg, route oral
[6] = Half life in Beagle dog plasma at 1 mg/kg, iv; type: ADME, organism-based, Canis lupus familiaris; set-up: dose 1 mg/kg, route intravenous
How it was run: (§1)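 Blood was drawn at set times (rat tail vein, dog cephalic vein, monkey femoral vein) and spun to plasma. Plasma was run on C8 HPLC, 1-min fractions counted by liquid scintillation.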

[7] = Tmax in Sprague-Dawley rat plasma at 3 mg/kg, po; type: ADME, organism-based; set-up: dose 3 mg/kg, route oral
[8] = Bioavailability in cynomolgus monkey at 3 mg/kg, po; type: ADME, organism-based, Macaca fascicularis; conditions: in vivo
[9] = tested on: Human immunodeficiency virus 1; assay: Inhibition of replication of R5 HIV1 HKW in PMBC; type: functional, organism-based; conditions: Human immunodeficiency virus 1, HKW
How it was run: (§2)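 PHA-stimulated PBMCs infected with clinical isolate (11-55 ng p24 per 4 × 10⁶ cells) for 4 h, washed to remove unadsorbed virus, then seeded at 2 × 10⁵ cells/well with a range of compound concentrations. On day 4 cells were split 1:2 into medium with the same compound level. IC50/IC90 for inhibition of replication; triplicate, repeated 3 or 4 times with PBMCs from different donors; means reported.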

[10] = Plasma concentration in cynomolgus monkey after 5 min at 1 mg/kg, iv; type: ADME, organism-based, Macaca fascicularis; set-up: dose 1 mg/kg, route intravenous; how it was run: as §1
[11] = AUC (0-24h) in Sprague-Dawley rat at 1 mg/kg, iv; type: ADME, organism-based; set-up: time < 24 hr, dose 1 mg/kg, route intravenous; conditions: plasma; how it was run: as §1
[12] = Cmax in Beagle dog plasma at 3 mg/kg, po; type: ADME, organism-based, Canis lupus familiaris; set-up: dose 3 mg/kg, route oral
[13] = target: T2, C-C chemokine receptor type 1 (Homo sapiens, UniProt P32246); assay: Displacement of [125I]RANTES from CCR1 expressed in CHO cells; type: cell-based
T2 sequence (P32246 whole entry): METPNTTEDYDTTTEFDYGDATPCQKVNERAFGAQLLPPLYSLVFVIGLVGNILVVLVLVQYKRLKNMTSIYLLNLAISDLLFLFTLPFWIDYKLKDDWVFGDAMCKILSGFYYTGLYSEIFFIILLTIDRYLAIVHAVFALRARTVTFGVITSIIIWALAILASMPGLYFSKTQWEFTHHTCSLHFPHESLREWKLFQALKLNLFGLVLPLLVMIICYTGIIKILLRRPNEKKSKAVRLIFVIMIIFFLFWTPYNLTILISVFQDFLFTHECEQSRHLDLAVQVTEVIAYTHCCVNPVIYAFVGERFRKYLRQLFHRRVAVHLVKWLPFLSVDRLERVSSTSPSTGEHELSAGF
How it was run: (§3)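 CHO cells stably expressing the named chemokine receptor were incubated with the [125I]-labelled ligand (RANTES for CCR5 and CCR1, eotaxin for CCR3, TARC for CCR4) and varying compound concentrations. IC50 for inhibition of ligand binding is the mean of triplicate measurements.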

[14] = Cmax in Sprague-Dawley rat plasma at 3 mg/kg, po; type: ADME, organism-based; set-up: dose 3 mg/kg, route oral
[15] = AUC (0-24h) in cynomolgus monkey at 1 mg/kg, iv; type: ADME, organism-based, Macaca fascicularis; set-up: time < 24 hr, dose 1 mg/kg, route intravenous; conditions: plasma; how it was run: as §1
[16] = AUC (0-24h) in Beagle dog at 1 mg/kg, iv; type: ADME, organism-based, Canis lupus familiaris; set-up: time < 24 hr, dose 1 mg/kg, route intravenous; conditions: plasma; how it was run: as §1
[17] = AUC (0-24h) in Beagle dog at 3 mg/kg, po; type: ADME, organism-based, Canis lupus familiaris; set-up: time < 24 hr, dose 3 mg/kg, route oral; conditions: plasma
[18] = Tmax in Beagle dog plasma at 3 mg/kg, po; type: ADME, organism-based, Canis lupus familiaris; set-up: dose 3 mg/kg, route oral
[19] = target: T3, C-C chemokine receptor type 4 (Homo sapiens, UniProt P51679); assay: Displacement of [125I]TARC from CCR4 expressed in CHO cells; type: cell-based; how it was run: as §3
T3 sequence (P51679 whole entry): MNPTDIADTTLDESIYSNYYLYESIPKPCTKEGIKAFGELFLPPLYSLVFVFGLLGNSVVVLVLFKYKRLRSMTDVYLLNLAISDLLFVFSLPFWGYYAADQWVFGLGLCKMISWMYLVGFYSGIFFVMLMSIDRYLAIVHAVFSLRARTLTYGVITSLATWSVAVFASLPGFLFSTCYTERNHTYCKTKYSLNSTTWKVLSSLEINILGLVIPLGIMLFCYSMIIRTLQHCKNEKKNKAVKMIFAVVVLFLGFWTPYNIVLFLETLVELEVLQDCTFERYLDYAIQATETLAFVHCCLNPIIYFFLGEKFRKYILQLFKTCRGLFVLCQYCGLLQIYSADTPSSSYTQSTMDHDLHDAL

[20] = Plasma concentration in Sprague-Dawley rat after 5 min at 1 mg/kg, iv; type: ADME, organism-based; set-up: dose 1 mg/kg, route intravenous; how it was run: as §1
[21] = AUC (0-24h) in Sprague-Dawley rat at 3 mg/kg, po; type: ADME, organism-based; set-up: time < 24 hr, dose 3 mg/kg, route oral; conditions: plasma
[22] = tested on: Human immunodeficiency virus 1; assay: Inhibition of replication of R5 HIV1 CTV in PMBC; type: functional, organism-based; conditions: Human immunodeficiency virus 1, CTV; how it was run: as §2
[23] = tested on: Human immunodeficiency virus 1; assay: Inhibition of replication of R5 HIV1 HTN in PMBC; type: functional, organism-based; conditions: Human immunodeficiency virus 1, HTN; how it was run: as §2
[24] = Plasma concentration in Beagle dog after 5 min at 1 mg/kg, iv; type: ADME, organism-based, Canis lupus familiaris; set-up: dose 1 mg/kg, route intravenous; how it was run: as §1
[25] = target: T4, C-C chemokine receptor type 3 (Homo sapiens, UniProt P51677); assay: Displacement of [125I]eotaxin from CCR3 expressed in CHO cells; type: cell-based; how it was run: as §3
T4 sequence (P51677 whole entry): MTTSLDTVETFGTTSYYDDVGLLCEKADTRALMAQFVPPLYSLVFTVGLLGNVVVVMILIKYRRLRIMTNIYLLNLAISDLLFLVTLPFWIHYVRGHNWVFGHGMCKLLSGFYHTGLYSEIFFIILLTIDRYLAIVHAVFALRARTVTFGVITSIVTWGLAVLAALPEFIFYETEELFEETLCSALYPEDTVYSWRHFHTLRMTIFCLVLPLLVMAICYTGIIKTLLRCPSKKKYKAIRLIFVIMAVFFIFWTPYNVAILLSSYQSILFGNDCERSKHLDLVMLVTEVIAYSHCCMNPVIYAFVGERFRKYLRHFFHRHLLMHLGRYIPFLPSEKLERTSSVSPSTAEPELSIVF

[26] = Bioavailability in Sprague-Dawley rat at 3 mg/kg, po; type: ADME, organism-based; conditions: in vivo
[27] = tested on: Human immunodeficiency virus 1; assay: Inhibition of replication of R5 HIV1 HHA in PMBC; type: functional, organism-based; conditions: Human immunodeficiency virus 1, HHA; how it was run: as §2
[28] = tested on: Human immunodeficiency virus 1; assay: Inhibition of replication of R5 HIV1 HNK in PMBC; type: functional, organism-based; conditions: Human immunodeficiency virus 1, HNK; how it was run: as §2
[29] = tested on: Human immunodeficiency virus 1; assay: Inhibition of replication of R5 HIV1 KK in PMBC; type: functional, organism-based; conditions: Human immunodeficiency virus 1, KK; how it was run: as §2
[30] = AUC (0-24h) in cynomolgus monkey at 3 mg/kg, po; type: ADME, organism-based, Macaca fascicularis; set-up: time < 24 hr, dose 3 mg/kg, route oral; conditions: plasma
[31] = target: T5, C-C chemokine receptor type 7 (Homo sapiens, UniProt P32248); assay: Displacement of [125I]MIP-3beta from CCR7 expressed in CHO cells; type: cell-based
T5 sequence (P32248 whole entry): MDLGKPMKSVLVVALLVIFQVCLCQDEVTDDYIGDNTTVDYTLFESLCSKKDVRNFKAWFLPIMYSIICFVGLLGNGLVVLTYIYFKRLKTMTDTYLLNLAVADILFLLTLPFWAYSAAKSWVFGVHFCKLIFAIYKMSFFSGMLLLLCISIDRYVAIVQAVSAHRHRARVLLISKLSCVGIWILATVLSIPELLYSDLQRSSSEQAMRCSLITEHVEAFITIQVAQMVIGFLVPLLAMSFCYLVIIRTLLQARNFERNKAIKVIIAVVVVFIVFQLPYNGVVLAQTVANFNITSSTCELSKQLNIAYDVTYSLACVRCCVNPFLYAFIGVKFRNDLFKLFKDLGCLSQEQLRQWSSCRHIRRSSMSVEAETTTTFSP
How it was run: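 CHO cells stably expressing CCR7, run in the same way as the CCR5 binding assay. Binding of [¹²⁵I]-MIP-3β was measured across a range of test compound concentrations. IC50 is the concentration that inhibits ligand binding by 50%, reported as the mean of triplicate measurements.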

[32] = Half life in cynomolgus monkey plasma at 1 mg/kg, iv; type: ADME, organism-based, Macaca fascicularis; set-up: dose 1 mg/kg, route intravenous; how it was run: as §1
[33] = Bioavailability in Beagle dog at 3 mg/kg, po; type: ADME, organism-based, Canis lupus familiaris; conditions: in vivo
[34] = Half life in Sprague-Dawley rat plasma at 1 mg/kg, iv; type: ADME, organism-based; set-up: dose 1 mg/kg, route intravenous; how it was run: as §1

Structure (SMILES): CCCCOCCOc1ccc(-c2ccc3c(c2)/C=C(/C(=O)Nc2ccc([S@@+]([O-])Cc4nncn4CCC)cc2)CCCN3CC(C)C)cc1
IC50 [1]: 2.4 nM | IC90 [2]: 10 nM

Structure (SMILES): CCCCOCCOc1ccc(-c2ccc3c(c2)/C=C(/C(=O)Nc2ccc([S@@+]([O-])Cc4cncn4CCC)cc2)CCCCN3CCC)cc1
IC50 [1]: 4.7 nM

Structure (SMILES): CCCCOCCOc1ccc(-c2ccc3c(c2)/C=C(/C(=O)Nc2ccc([S@@+]([O-])Cc4cncn4CCC)cc2)CCCCCN3CC(C)C)cc1
IC50 [1]: 67 nM

Structure (SMILES): CCCCOCCOc1ccc(-c2ccc3c(c2)/C=C(/C(=O)Nc2ccc([S@@+]([O-])Cc4cncn4CCC)cc2)CCCCCN3CCC)cc1
IC50 [1]: 25 nM

Structure (SMILES): CCCCOCCOc1ccc(-c2ccc3c(c2)/C=C(/C(=O)Nc2ccc([S@@+]([O-])Cc4cncn4CCC)cc2)CCCCN3CC(C)C)cc1
IC50 [1]: 6.8 nM | IC90 [2]: 19 nM

Structure (SMILES): CCCCOCCOc1ccc(-c2ccc3c(c2)/C=C(/C(=O)Nc2ccc([S@@+]([O-])Cc4cncn4CCC)cc2)CCCN3CC(C)C)cc1.CS(=O)(=O)O [CENICRIVIROC MESYLATE]
Tmax [4]: 2 h | Cmax [5]: 0.116 µg/mL | half-life [6]: 5.04 h | Tmax [7]: 1.3 h | bioavailability [8]: 15.6% | IC50 [9]: 0.049 nM | IC90 [9]: 0.16 nM | concentration at 5 min [10]: 3.11 µg/mL | AUC(0-t) at 24 h [11]: 7.61 µg·h/mL | Cmax [12]: 0.57 µg/mL | IC50 [13]: > 10000 nM | Cmax [14]: 0.485 µg/mL | AUC(0-t) at 24 h [15]: 1.45 µg·h/mL | AUC(0-t) at 24 h [16]: 2.31 µg·h/mL | AUC(0-t) at 24 h [17]: 6.01 µg·h/mL | Tmax [18]: 2.7 h | IC50 [19]: 1100 nM | concentration at 5 min [20]: 8.02 µg/mL | AUC(0-t) at 24 h [21]: 2.32 µg·h/mL | IC50 [22]: 0.07 nM | IC90 [22]: 0.31 nM | IC50 [23]: 0.089 nM | IC90 [23]: 0.32 nM | concentration at 5 min [24]: 2.31 µg/mL | IC50 [25]: 2400 nM | bioavailability [26]: 10.2% | IC50 [27]: 0.024 nM | IC90 [27]: 0.13 nM | IC50 [28]: 0.087 nM | IC90 [28]: 0.36 nM | IC50 [29]: 0.043 nM | IC90 [29]: 0.19 nM | AUC(0-t) at 24 h [30]: 0.67 µg·h/mL | IC50 [31]: > 10000 nM | IC90 [2]: 0.81 nM | half-life [32]: 6.09 h | bioavailability [33]: 88.5% | half-life [34]: 4.85 h

More lines, in order of falling IC50 [1], values ahead:

IC50 [1]: 2.2 nM
Structure (SMILES): CCCCOCCOc1ccc(-c2ccc3c(c2)/C=C(/C(=O)Nc2ccc([S@@+]([O-])Cc4nncn4CCC)cc2)CCCN3CCC)cc1

IC50 [1]: 1.9 nM | IC90 [2]: 860 nM
Structure (SMILES): CCCCOCCOc1ccc(-c2ccc3c(c2)C=C(C(=O)Nc2ccc([S+]([O-])Cc4cncn4CCC)cc2)CCN3CC(C)C)cc1 (configuration not stated)

IC50 [1]: 1.7 nM | IC90 [2]: 11 nM
Structure (SMILES): CCCCOCCOc1ccc(-c2ccc3c(c2)/C=C(/C(=O)Nc2ccc([S@@+]([O-])Cc4cncn4CCC)cc2)CCCN3Cc2cnn(C)c2)cc1

inhibition [3]: 72% | IC50 [1]: 1.7 nM
Structure (SMILES): CCCCOCCOc1ccc(-c2ccc3c(c2)/C=C(/C(=O)Nc2ccc([S@@+]([O-])Cc4cncn4CCC)cc2)CCCN3CCC)cc1
